Measurements as given in ChEMBL document CHEMBL3286180, “Efficacious inhaled PDE4 inhibitors with low emetic potential and long duration of action for the treatment of COPD” (J Med Chem, 2014).
Values after ≈ are worked out from the molar mass of the structure shown. Active and inactive are the calls of the source. The rule behind the calls is not given here.

Legend:
[1] = biological target: Voltage-gated inwardly rectifying potassium channel KCNH2 (Homo sapiens, UniProt Q12809); experiment: Inhibition of human ERG
CYP (isoform not stated) = experiment: Time dependent inhibition of CYP (unknown origin) at 50 uM; assay type: ADME; conditions: human; read-out: TDI
PBMC = experiment: Antiinflammatory activity in human PBMC assessed as inhibition of LPS-induced TNFalpha production after 20 hrs by fluorescence linked immunosorbant assay; assay type: functional, cell-based
[2] = Fraction unbound in human plasma; assay type: ADME, cell-free
[3] = Fraction unbound in rat plasma; assay type: ADME, cell-free
[4] = Aqueous solubility of the compound at pH 7.4; assay type: physicochemical; conditions: aqueous medium
[5] = Lipophilicity, log D of the compound; assay type: physicochemical; conditions: octanol/water
[6] = Intrinsic clearance in human liver microsomes; assay type: ADME; conditions: read-out: CLH
[7] = Intrinsic clearance in rat hepatocytes measured per 10^6 cells; assay type: ADME, cell-based, Hepatocyte; conditions: read-out: CLH
[8] = Clearance in rat at 1 mg/kg, iv; assay type: ADME, organism-based; parameters: dose 1 mg/kg, route intravenous; conditions: in vivo
Method in brief: (§1)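 Rat pharmacokinetics were run at 1 mg/kg, given iv or by intratracheal instillation, with 2−3 animals per study.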

[9] = Volume of distribution at steady state in rat at 1 mg/kg, iv; assay type: ADME, organism-based; parameters: dose 1 mg/kg, route intravenous; conditions: in vivo, read-out: Vdss
[10] = Half life in rat at 1 mg/kg, iv; assay type: ADME, organism-based; parameters: dose 1 mg/kg, route intravenous; conditions: in vivo; method in brief: as §1
Cytochrome P450 3A4 = Cytochrome P450 3A4 (Homo sapiens, UniProt P08684); experiment: Inhibition of CYP3A4 (unknown origin); assay type: ADME
Cytochrome P450 2C9 = Cytochrome P450 2C9 (Homo sapiens, UniProt P11712); experiment: Inhibition of CYP2C9 (unknown origin); assay type: ADME
Rattus norvegicus [11] = experiment: Antiinflammatory activity in Sprague-Dawley rat assessed as inhibition of LPS-induced bronchoalveolar lavage neutrophils at 0.01 mg/ml, inhalation administered as nebulized suspension; assay type: functional
Method in brief: (§2)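 Rats were given the compound as an aqueous nebulized aerosol by nose-only inhalation 30 min before LPS challenge. Dose is expressed as mg/mL nebulizer concentration. Lung neutrophilia was the readout, and terminal lung concentration (nM) was measured. Groups held 8−10 animals per treatment.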

Rattus norvegicus [12] = experiment: Antiinflammatory activity in Sprague-Dawley rat assessed as inhibition of LPS-induced bronchoalveolar lavage neutrophils measured as LPS duration at 0.01 mg/ml, inhalation administered as nebulized suspension; assay type: functional, organism-based; conditions: 0.1 mg/ml, in the assay text read “0.1 mg/ml” for “0.01 mg/ml”
Method in brief: (§3)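 Duration protocol: rats received a nose-only inhalation of nebulized aqueous compound solution 12 h before LPS challenge. Dose is expressed as mg/mL nebulizer concentration. Readout was LPS-induced pulmonary neutrophilia, with terminal lung concentration (nM) measured. Groups held 8−10 animals per treatment.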

Cytochrome P450 2D6 = Cytochrome P450 2D6 (Homo sapiens, UniProt P10635); experiment: Inhibition of CYP2D6 (unknown origin); assay type: ADME
Cytochrome P450 2C19 = Cytochrome P450 2C19 (Homo sapiens, UniProt P33261); experiment: Inhibition of CYP2C19 (unknown origin); assay type: ADME
Rattus norvegicus [13] = experiment: Apparent volume of distribution in rat at 1 mg/kg, iv; assay type: ADME, organism-based; parameters: dose 1 mg/kg, route intravenous; conditions: in vivo; method in brief: as §1
Rattus norvegicus [14] = experiment: Antiinflammatory activity in Sprague-Dawley rat assessed as inhibition of LPS-induced bronchoalveolar lavage neutrophils measured as LPS duration at 0.1 mg/ml, inhalation administered as nebulized suspension; assay type: functional, organism-based; method in brief: as §3
Rattus norvegicus [15] = experiment: Antiinflammatory activity in Sprague-Dawley rat assessed as inhibition of LPS-induced bronchoalveolar lavage neutrophils at 0.1 mg/ml, inhalation administered as nebulized suspension; assay type: functional, organism-based; method in brief: as §2
[16] = Oral bioavailability in rat at 1 mg/kg; assay type: ADME, organism-based; conditions: in vivo
[17] = Clearance in dog; assay type: ADME, organism-based, Canis lupus familiaris; conditions: in vivo
Rattus norvegicus [18] = experiment: Antiinflammatory activity in Sprague-Dawley rat assessed as inhibition of LPS-induced bronchoalveolar lavage neutrophils at 0.03 mg/ml, inhalation administered as nebulized suspension; assay type: functional, organism-based; method in brief: as §2
Blood [19] = experiment: Antiinflammatory activity in human whole blood assessed as inhibition of LPS-induced TNFalpha production after 20 hrs by ELISA; assay type: functional, tissue-based
[20] = Half life in rat at 1 mg/kg, it; assay type: ADME, organism-based; parameters: dose 1 mg/kg, route endotracheal; conditions: in vivo, inhaled or intranasal; method in brief: as §1
Rattus norvegicus [21] = experiment: Antiinflammatory activity in nasally dosed Sprague-Dawley rat assessed as inhibition of LPS-induced bronchoalveolar lavage neutrophils measured as nebulizer concentration administered as […]; assay type: functional
Method in brief: (§4)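 ED80 was derived from the nose-only nebulized-solution dose response in rats dosed 30 min before LPS challenge, with neutrophilia as the readout. ED80 is given as nebulizer concentration, as the matching terminal total lung concentration, and as lung deposited dose estimated from measured filter sample and terminal lung levels.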

[22] = biological target: 3',5'-cyclic-AMP phosphodiesterase 4A (Homo sapiens, UniProt P27815); experiment: Inhibition of human PDE4A1A using [3H]cAMP by packard topcount scintillation counting analysis
[23] = Volume of distribution at steady state in dog; assay type: ADME, organism-based, Canis lupus familiaris; conditions: in vivo, read-out: Vdss
[24] = Apparent volume of distribution in dog; assay type: ADME, organism-based, Canis lupus familiaris; conditions: in vivo, read-out: Vz/F
[25] = Oral bioavailability in dog; assay type: ADME, organism-based, Canis lupus familiaris; conditions: in vivo
[26] = Half life in dog; assay type: ADME, organism-based, Canis lupus familiaris; conditions: in vivo
Rattus norvegicus [27] = experiment: Antiinflammatory activity in nasally dosed Sprague-Dawley rat assessed as inhibition of LPS-induced bronchoalveolar lavage neutrophils measured as lung concentration administered as […]; assay type: functional; method in brief: as §4
Rattus norvegicus [28] = experiment: Antiinflammatory activity in nasally dosed Sprague-Dawley rat assessed as inhibition of LPS-induced bronchoalveolar lavage neutrophils measured as lung deposited dose administered as […]; assay type: functional; method in brief: as §4
[29] = Lipophilicity, log K of the compound; assay type: physicochemical; conditions: octanol/water
Rattus norvegicus [30] = experiment: Antiinflammatory activity in Sprague-Dawley rat assessed as inhibition of LPS-induced bronchoalveolar lavage neutrophils measured as terminal lung concentration at 0.003 mg/ml, inhalation administered as nebulized suspension; assay type: functional; method in brief: as §2
Rattus norvegicus [31] = experiment: Antiinflammatory activity in Sprague-Dawley rat assessed as inhibition of LPS-induced bronchoalveolar lavage neutrophils measured as terminal lung concentration at 0.01 mg/ml, inhalation administered as nebulized suspension; assay type: functional; method in brief: as §2
Rattus norvegicus [32] = experiment: Antiinflammatory activity in Sprague-Dawley rat assessed as inhibition of LPS-induced bronchoalveolar lavage neutrophils measured as terminal lung concentration at 0.03 mg/ml, inhalation administered as nebulized suspension; assay type: functional; method in brief: as §2
Rattus norvegicus [33] = experiment: Antiinflammatory activity in Sprague-Dawley rat assessed as inhibition of LPS-induced bronchoalveolar lavage neutrophils measured as terminal lung concentration at 0.1 mg/ml, inhalation administered as nebulized suspension; assay type: functional; method in brief: as §2
Rattus norvegicus [34] = experiment: Antiinflammatory activity in Sprague-Dawley rat assessed as inhibition of LPS-induced bronchoalveolar lavage neutrophils measured as terminal lung concentration at 0.03 mg/ml, inhalation administered as […] treated 12 hrs before LPS; assay type: functional; method in brief: as §3
Rattus norvegicus [35] = experiment: Antiinflammatory activity in Sprague-Dawley rat assessed as inhibition of LPS-induced bronchoalveolar lavage neutrophils measured as terminal lung concentration at 0.1 mg/ml, inhalation administered as […] treated 12 hrs before LPS; assay type: functional; method in brief: as §3
Rattus norvegicus [36] = experiment: Antiinflammatory activity in Sprague-Dawley rat assessed as inhibition of LPS-induced bronchoalveolar lavage neutrophils measured as terminal lung concentration at 0.3 mg/ml, inhalation administered as nebulized suspension treated 12 hrs before LPS; assay type: functional; conditions: in the assay text read “nebulized solution” for “nebulized suspension”; method in brief: as §3
[37] = biological target: T1, 3',5'-cyclic-AMP phosphodiesterase 4B (Rattus norvegicus, UniProt P14646)
T1 sequence (P14646 whole entry): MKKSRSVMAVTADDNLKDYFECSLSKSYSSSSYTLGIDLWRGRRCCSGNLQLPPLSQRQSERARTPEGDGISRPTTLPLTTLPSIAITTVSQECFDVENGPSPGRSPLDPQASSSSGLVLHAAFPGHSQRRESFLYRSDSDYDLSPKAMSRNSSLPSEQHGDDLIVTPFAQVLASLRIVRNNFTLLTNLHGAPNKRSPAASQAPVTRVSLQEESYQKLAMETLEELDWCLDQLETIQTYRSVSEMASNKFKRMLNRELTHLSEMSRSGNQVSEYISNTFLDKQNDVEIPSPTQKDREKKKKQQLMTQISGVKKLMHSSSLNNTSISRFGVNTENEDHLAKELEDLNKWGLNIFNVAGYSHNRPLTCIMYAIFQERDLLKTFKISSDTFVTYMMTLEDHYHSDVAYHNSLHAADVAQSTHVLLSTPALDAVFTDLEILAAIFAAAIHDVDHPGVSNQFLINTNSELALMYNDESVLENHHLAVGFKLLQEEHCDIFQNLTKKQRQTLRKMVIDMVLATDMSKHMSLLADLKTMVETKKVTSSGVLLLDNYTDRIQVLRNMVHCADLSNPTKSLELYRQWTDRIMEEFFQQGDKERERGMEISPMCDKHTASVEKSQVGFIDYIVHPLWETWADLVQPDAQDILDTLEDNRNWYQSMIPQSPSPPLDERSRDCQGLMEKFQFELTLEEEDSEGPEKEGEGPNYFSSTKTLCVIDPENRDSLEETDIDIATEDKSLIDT

Blood [38] = experiment: tissue or blood; conditions: Rattus norvegicus, 20 h, read-out: pIC50 (converted)

Voltage-gated inwardly rectifying potassium channel KCNH2, sequence (Q12809 whole entry, canonical isoform): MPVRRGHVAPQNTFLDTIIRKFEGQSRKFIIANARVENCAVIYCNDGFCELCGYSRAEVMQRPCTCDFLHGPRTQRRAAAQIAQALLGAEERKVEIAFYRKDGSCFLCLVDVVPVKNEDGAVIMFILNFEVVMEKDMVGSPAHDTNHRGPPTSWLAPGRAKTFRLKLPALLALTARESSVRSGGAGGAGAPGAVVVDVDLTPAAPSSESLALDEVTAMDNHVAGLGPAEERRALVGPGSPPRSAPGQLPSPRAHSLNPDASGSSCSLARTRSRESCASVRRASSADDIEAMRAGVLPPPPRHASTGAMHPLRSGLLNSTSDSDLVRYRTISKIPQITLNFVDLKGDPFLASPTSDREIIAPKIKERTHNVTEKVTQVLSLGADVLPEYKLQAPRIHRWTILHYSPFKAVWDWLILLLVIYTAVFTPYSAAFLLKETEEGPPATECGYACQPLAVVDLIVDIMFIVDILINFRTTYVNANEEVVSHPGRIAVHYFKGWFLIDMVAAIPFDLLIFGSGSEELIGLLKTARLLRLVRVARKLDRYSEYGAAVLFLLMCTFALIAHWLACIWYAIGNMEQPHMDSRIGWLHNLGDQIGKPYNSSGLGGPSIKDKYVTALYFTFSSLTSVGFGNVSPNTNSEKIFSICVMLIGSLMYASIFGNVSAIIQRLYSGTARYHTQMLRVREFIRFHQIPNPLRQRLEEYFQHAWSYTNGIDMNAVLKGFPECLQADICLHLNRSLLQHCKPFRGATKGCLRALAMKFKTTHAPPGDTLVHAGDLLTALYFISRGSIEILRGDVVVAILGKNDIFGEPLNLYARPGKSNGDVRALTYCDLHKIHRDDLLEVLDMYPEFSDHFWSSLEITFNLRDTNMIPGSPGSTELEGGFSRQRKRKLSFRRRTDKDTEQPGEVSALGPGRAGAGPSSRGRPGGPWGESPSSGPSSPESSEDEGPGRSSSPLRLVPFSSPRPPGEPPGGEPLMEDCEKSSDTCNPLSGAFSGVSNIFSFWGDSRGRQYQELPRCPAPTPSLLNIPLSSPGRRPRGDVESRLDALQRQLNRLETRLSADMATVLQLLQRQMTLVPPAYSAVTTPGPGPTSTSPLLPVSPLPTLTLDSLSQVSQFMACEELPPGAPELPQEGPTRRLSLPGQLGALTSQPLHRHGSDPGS
Cytochrome P450 3A4, sequence (P08684 whole entry): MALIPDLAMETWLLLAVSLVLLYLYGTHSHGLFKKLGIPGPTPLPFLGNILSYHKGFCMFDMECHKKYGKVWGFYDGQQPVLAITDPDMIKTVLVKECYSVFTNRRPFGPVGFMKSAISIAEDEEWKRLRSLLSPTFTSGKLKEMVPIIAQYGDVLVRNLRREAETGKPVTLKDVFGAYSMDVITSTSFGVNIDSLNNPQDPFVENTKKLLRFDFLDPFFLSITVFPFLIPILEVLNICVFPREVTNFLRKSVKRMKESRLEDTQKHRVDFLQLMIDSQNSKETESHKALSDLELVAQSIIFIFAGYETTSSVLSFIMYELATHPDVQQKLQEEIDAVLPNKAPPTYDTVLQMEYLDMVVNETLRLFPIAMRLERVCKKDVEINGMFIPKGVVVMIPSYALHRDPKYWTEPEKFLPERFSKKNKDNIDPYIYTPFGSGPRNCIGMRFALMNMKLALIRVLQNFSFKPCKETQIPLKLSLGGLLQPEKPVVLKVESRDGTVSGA
Cytochrome P450 2C19, sequence (P33261 whole entry): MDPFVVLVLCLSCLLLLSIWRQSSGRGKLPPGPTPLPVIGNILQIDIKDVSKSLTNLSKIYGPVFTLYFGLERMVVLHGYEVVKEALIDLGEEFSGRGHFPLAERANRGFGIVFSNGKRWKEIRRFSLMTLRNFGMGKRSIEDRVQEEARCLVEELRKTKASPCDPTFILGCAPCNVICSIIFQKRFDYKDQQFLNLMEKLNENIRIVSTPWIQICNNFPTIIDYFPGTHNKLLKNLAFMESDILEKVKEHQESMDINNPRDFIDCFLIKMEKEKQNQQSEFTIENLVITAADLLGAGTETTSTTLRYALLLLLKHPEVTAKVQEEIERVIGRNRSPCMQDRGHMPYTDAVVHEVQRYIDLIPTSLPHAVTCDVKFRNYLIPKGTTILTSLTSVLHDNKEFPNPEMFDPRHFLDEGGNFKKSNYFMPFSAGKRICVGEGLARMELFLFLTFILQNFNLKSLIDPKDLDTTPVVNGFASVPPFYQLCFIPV
Cytochrome P450 2C9, sequence (P11712 whole entry): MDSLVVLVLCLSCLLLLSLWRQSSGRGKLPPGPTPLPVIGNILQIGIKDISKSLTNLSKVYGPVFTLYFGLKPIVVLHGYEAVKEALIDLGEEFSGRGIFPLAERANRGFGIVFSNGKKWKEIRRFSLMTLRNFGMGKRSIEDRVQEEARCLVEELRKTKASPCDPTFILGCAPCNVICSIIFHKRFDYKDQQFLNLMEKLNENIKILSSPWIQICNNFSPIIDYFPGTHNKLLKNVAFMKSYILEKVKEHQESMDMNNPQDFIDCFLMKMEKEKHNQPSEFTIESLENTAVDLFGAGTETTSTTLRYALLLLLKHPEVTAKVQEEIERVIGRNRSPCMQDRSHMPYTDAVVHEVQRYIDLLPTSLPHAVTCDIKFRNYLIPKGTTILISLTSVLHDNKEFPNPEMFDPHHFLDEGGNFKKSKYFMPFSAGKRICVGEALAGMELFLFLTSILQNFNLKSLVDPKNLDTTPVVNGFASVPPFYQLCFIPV
3',5'-cyclic-AMP phosphodiesterase 4A, sequence (P27815 whole entry): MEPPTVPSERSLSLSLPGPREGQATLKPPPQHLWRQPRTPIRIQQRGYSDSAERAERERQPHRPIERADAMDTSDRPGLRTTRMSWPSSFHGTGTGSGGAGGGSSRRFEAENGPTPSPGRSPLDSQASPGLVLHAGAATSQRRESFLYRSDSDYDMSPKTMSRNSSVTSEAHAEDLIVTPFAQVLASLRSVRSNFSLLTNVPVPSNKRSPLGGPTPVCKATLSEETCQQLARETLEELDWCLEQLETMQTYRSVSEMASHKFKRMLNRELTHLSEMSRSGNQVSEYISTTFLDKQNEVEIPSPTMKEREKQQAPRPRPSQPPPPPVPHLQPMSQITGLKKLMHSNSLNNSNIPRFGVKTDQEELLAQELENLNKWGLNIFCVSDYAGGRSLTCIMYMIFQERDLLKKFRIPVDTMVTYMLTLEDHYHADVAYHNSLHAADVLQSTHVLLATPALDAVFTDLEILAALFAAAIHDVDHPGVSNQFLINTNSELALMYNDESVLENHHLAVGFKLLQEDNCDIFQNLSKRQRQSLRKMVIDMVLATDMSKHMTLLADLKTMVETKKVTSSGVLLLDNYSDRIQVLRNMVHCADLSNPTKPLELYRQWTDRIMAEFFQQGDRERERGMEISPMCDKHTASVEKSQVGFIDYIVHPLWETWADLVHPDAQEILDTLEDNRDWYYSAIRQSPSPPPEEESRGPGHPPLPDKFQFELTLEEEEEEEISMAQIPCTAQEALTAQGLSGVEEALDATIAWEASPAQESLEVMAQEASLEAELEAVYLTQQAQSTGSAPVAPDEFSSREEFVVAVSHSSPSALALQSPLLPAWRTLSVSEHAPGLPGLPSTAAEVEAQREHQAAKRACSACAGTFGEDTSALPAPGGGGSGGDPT
Cytochrome P450 2D6, sequence (P10635 whole entry): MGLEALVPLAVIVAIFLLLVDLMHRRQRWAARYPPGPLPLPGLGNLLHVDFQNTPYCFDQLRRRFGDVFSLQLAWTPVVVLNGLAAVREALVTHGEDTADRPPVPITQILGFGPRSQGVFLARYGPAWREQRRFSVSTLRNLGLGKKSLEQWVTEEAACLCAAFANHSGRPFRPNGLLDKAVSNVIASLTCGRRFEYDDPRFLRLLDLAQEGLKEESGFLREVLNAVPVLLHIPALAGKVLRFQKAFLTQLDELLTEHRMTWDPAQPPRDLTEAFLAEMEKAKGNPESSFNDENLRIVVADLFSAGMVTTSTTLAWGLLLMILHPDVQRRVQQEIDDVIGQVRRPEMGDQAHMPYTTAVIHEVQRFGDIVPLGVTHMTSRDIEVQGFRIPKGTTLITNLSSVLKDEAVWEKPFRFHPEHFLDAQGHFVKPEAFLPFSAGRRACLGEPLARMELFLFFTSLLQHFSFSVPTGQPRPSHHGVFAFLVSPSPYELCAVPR

Compound: Cc1cc(C(=O)N[C@H]2CC[C@@H](NC(=O)c3cc(F)cnc3Oc3cccc(-c4ccc(O)cc4CN4CCOCC4)c3)CC2)nn1C
- IC50 [1]: 31600 nM
- inhibition at 50 µM (CYP (isoform not stated)): 73%
- IC50 (PBMC): 0.0631 nM
- fraction unbound [2]: 0.056
- fraction unbound [3]: 0.1
- solubility [4]: 250 µM (≈ 161 µg/mL)
- logD [5]: 3.1
- microsomal CLint [6]: > 150 µL/min/mg
- hepatocyte CLint [7]: 120 µL/min/1e6 cells
- clearance [8]: 69 mL/min/kg
- Vd [9]: 2.6 L/kg
- half-life [10]: 13 h
- IC50 (Cytochrome P450 3A4): 501 nM
- IC50 (Cytochrome P450 2C9): 251 nM
- inhibition (INH) (Rattus norvegicus [11]): 37%
- inhibition (Rattus norvegicus [12]): Active
- IC50 (Cytochrome P450 2D6): > 10000 nM
- IC50 (Cytochrome P450 2C19): 6310 nM
- Vz/F (Rattus norvegicus [13]): 76 L/kg
- inhibition (Rattus norvegicus [14]): Active
- inhibition (Rattus norvegicus [15]): Active

Compound: Cc1ccc(O)c(C(=O)N[C@H]2CC[C@@H](NC(=O)c3cc(F)cnc3Oc3cccc(-c4ccc(CN5C[C@@H](C)N[C@@H](C)C5)cc4CN4CCOCC4)c3)CC2)c1
- bioavailability [16]: < 16%
- clearance [17]: 19 mL/min/kg
- IC50 [1]: 6310 nM
- inhibition (Rattus norvegicus [18]): Active
- IC50 (PBMC): 0.0398 nM
- IC50 (Blood [19]): 12.6 nM
- fraction unbound [2]: 0.013
- fraction unbound [3]: 0.083
- solubility [4]: 213 µM (≈ 163 µg/mL)
- logD [5]: 2.8
- microsomal CLint [6]: 78 µL/min/mg
- hepatocyte CLint [7]: 13 µL/min/1e6 cells
- clearance [8]: 50 mL/min/kg
- Vd [9]: 16 L/kg
- half-life [10]: 7 h
- half-life [20]: 9 h
- inhibition (Rattus norvegicus [11]): Active
- Vz/F (Rattus norvegicus [13]): 30 L/kg
- ED80 (Rattus norvegicus [21]): 60 µg/mL (≈ 78.4 µM)
- inhibition (Rattus norvegicus [14]): Active
- inhibition (Rattus norvegicus [15]): Active
- IC50 [22]: < 10 nM
- Vd [23]: 13 L/kg
- Vd/F [24]: 25 L/kg
- bioavailability [25]: 6%
- half-life [26]: 15 h
- ED80 (Rattus norvegicus [27]): 78 nM
- ED80 (Rattus norvegicus [28]): 0.6 µg/kg
- log K [29]: 1.88
- Activity (Rattus norvegicus [30]): 9 nM
- Activity (Rattus norvegicus [31]): 26 nM
- Activity (Rattus norvegicus [32]): 88 nM
- Activity (Rattus norvegicus [33]): 123 nM
- Activity (Rattus norvegicus [34]): 5 nM
- Activity (Rattus norvegicus [35]): 14 nM
- Activity (Rattus norvegicus [36]): 33 nM
- IC50 [37]: 0.0251 nM
- IC50 (Blood [38]): 0.501 nM
